Data on 5 compounds can be found in ChEMBL document CHEMBL1125911, “Synthesis and biological activity of new HMG-CoA reductase inhibitors. 3. Lactones of 6-phenoxy-3,5-dihydroxyhexanoic acids” (J Med Chem, 1991).

Assay [1] concerns the target T1, 3-hydroxy-3-methylglutaryl-coenzyme A reductase (Homo sapiens, UniProt P04035).
T1 sequence (P04035 whole entry): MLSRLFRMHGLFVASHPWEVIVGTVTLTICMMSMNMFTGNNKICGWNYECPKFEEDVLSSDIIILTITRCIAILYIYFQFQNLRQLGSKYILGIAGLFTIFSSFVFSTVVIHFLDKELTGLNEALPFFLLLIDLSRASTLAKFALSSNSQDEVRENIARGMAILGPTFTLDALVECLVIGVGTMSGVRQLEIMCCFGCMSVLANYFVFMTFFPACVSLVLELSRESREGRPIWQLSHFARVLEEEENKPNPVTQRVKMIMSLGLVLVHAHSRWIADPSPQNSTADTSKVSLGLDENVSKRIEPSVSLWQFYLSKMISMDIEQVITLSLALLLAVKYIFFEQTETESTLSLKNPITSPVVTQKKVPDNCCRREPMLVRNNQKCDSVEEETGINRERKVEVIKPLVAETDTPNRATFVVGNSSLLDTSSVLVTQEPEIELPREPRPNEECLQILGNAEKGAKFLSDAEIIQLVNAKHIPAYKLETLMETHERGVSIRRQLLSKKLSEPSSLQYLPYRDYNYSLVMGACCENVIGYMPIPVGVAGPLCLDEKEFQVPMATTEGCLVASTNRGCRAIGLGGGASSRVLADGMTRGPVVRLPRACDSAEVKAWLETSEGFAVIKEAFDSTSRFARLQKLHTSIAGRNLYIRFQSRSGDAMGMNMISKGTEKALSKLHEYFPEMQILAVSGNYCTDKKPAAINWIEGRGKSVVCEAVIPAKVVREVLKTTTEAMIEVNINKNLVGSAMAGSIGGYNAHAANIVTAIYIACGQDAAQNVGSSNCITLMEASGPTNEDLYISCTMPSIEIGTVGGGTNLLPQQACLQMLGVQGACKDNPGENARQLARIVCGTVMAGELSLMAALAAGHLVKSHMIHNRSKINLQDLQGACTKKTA
As to the kind of experiment: Inhibition of the incorporation of sodium [14C]acetate into cholesterol in HEP G2 cells. The class given is functional, cell-based, HepG2.

The subject of assay [2] is Oryctolagus cuniculus. As to the kind of experiment: Tested in vivo for hypocholesterolemic activity by measuring its ability to decrease serum total cholesterol, after oral administration of 75 mg/kg body wt. per day in normolipidemic NZW rabbits; Very potent. The class given is functional, organism-based. Set-up: dose 75 mg/kg, route oral.
In assay [3] the test system is Oryctolagus cuniculus. As to the kind of experiment: Tested in vivo for hypocholesterolemic activity by measuring its ability to decrease serum total cholesterol, after oral administration of 20 mg/kg body wt. per day in normolipidemic NZW rabbits. The class given is functional. The gist of the method: (§1)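 NZW rabbits (n = 5 or 6) dosed orally daily for 10 days. Serum total cholesterol reported as % change versus control. For 20 mg/kg, that dose was given on days 11-20 after 10 mg/kg, with the value read on day 20. Error given as SEM.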

For assay [4], the system named is Oryctolagus cuniculus. As to the kind of experiment: Tested in vivo for hypocholesterolemic activity by measuring its ability to decrease serum total cholesterol, after oral administration of 10 mg/kg body wt. per day in normolipidemic NZW rabbits. The assay is classed as functional. A digest of the protocol:
as §1

Assay [5] has as its target T2, 3-hydroxy-3-methylglutaryl-coenzyme A reductase (Rattus norvegicus, UniProt P51639).
T2 sequence (P51639 whole entry): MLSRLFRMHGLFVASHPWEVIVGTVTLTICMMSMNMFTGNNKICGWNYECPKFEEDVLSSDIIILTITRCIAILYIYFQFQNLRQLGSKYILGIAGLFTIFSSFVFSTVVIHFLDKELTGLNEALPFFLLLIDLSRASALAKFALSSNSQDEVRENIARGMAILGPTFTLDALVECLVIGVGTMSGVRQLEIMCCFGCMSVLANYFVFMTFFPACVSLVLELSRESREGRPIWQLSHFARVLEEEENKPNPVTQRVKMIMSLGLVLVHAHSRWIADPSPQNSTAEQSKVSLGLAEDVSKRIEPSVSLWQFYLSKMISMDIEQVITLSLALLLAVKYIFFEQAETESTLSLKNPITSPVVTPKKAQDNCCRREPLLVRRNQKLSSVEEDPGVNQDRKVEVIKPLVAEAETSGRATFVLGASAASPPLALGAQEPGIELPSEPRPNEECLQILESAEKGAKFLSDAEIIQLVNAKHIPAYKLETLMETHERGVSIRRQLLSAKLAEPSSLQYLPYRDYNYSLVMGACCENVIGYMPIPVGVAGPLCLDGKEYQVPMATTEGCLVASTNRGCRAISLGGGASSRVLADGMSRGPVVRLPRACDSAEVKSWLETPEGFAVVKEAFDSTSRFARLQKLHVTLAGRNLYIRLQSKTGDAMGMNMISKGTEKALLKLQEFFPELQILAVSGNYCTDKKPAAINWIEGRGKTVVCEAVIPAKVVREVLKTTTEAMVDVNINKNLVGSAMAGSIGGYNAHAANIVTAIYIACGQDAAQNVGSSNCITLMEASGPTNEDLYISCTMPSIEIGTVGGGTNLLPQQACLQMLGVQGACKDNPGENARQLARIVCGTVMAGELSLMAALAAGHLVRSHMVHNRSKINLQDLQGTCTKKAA
As to the kind of experiment: In vitro inhibition of HMG-CoA reductase in solubilized rat liver.

Assay [6] concerns the target T3, 3-hydroxy-3-methylglutaryl-coenzyme A reductase (Rattus norvegicus) (UniProt P51639).
T3 sequence (whole entry): T2 sequence (P51639 whole entry)
As to the kind of experiment: (§2) Inhibition of HMG-CoA reductase compared to mevinolin. The gist of the method: (§3)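 Solubilized, partially purified rat liver HMG-CoA reductase. IC50 from four or five inhibitor concentrations. Relative potency compared IC50 with mevinolin (set to 100), corrected for molecular weight.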

Assay [7] has as its system Canis familiaris. As to the kind of experiment: Tested in vivo for hypocholesterolemic activity by measuring its ability to decrease serum LDL-cholesterol, after oral administration of 25 mg/kg per day for 14 days in male Beagle dogs. The class given is functional, Canis lupus familiaris. A digest of the protocol:
(§4)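 Male beagle dogs (n = 4) given neat compound in gelatine capsules daily at 3:00 p.m.; controls received empty capsules. After an overnight fast, venous blood was drawn at 8:00 a.m. Serum lipoproteins were separated by ultracentrifugation (densities 1.006/1.063/1.21). LDL-cholesterol reported as % change versus control.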

In assay [8] the test system is Canis familiaris. As to the kind of experiment: Tested in vivo for hypocholesterolemic activity by measuring its ability to decrease serum LDL-cholesterol, after oral administration of 10 mg/kg per day for 14 days in male Beagle dogs. The assay is classed as functional, Canis lupus familiaris. A digest of the protocol: as §4
Assay [9] has as its target T4, 3-hydroxy-3-methylglutaryl-coenzyme A reductase (Homo sapiens) (UniProt P04035).
T4 sequence (whole entry): T1 sequence (P04035 whole entry)
The assay is described as §2. The assay is classed as functional. A digest of the protocol:
as §3

For assay [10], the species on record is Rattus norvegicus. As to the kind of experiment: Potency relative to mevinolin was determined with respect to IC50. […]. The assay is classed as functional.
In assay [11] the test system is Rattus norvegicus. As to the kind of experiment: In vivo inhibition of hepatic cholesterol de novo synthesis in rat after oral administration of 5 mg/kg dose. The assay is classed as functional.
The subject of assay [12] is Canis familiaris. As to the kind of experiment: Tested in vivo for hypocholesterolemic activity by measuring its ability to decrease serum LDL-cholesterol, after oral administration of 30 mg/kg per day for 21 days in male Beagle dogs. The assay is classed as functional, Canis lupus familiaris. A digest of the protocol:
as §4

In assay [13] the test system is Canis familiaris. As to the kind of experiment: Tested in vivo for hypocholesterolemic activity by measuring its ability to decrease serum LDL-cholesterol, after oral administration of 10 mg/kg per day for 19 days in male Beagle dogs.
Assay [14] has as its target T2, 3-hydroxy-3-methylglutaryl-coenzyme A reductase. As to the kind of experiment: In vitro inhibition of solubilized HMG-CoA reductase in rat liver.
Assay [15] has as its system Oryctolagus cuniculus. As to the kind of experiment: Tested in vivo for hypocholesterolemic activity by measuring its ability to decrease serum total cholesterol, after oral administration of 75 mg/kg body wt. per day in normolipidemic NZW rabbits; More potent than compound 73. Set-up: dose 75 mg/kg, route oral. The class given is functional, organism-based.
The subject of assay [16] is Rattus norvegicus. As to the kind of experiment: Compound was tested for effect on serum LDL after oral administration of 30 mg/kg in male rats. The assay is classed as functional. A digest of the protocol: (§5)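 Male HOE:WISKf (SPF 71) rats, initial body weight over 180 g, n = 10 per group, dosed once daily in the morning by gavage in polyethylene glycol 400 for 7 days; controls received vehicle. Fasted after last dose, bled retroorbitally 24 h later under mild ether. Liver and body weight recorded. Pooled group serum was ultracentrifuged into VLDL (<1.006), LDL (1.006-1.04) and HDL (1.04-1.21). Values are % change versus control.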

The test system of assay [17] is Rattus norvegicus. As to the kind of experiment: Compound was tested for effect on body weight after oral administration of 30 mg/kg in male rats. The assay is classed as functional. The gist of the method:
as §5

In assay [18] the test system is Rattus norvegicus. As to the kind of experiment: Compound was tested for effect on serum LDL after oral administration of 100 mg/kg in male rats. The assay is classed as functional. The gist of the method: as §5
The species named for assay [19] is Rattus norvegicus. As to the kind of experiment: Compound was tested for inhibition of microsomal lipid peroxidation and the potency relative to terbufucine was determined. The assay is classed as functional. The gist of the method: (§6)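 Rat liver microsomes in 50 mM Tris-HCl pH 7.4 with 100 mM KCl and 6.0 mM MgCl2, final protein 0.4 mg/mL. Peroxidation was started with ADP (2 mM)/FeCl3 (10 μM) plus an NADPH-regenerating system. Incubation 30 min at 37 °C with shaking. Thiobarbituric acid reactive substances were read at 535 nm.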

Assay [20] concerns Rattus norvegicus. As to the kind of experiment: Compound was tested for effect on serum VLDL after oral administration of 30 mg/kg in male rats. The class given is functional. The gist of the method: as §5
Assay [21] relates to Rattus norvegicus. As to the kind of experiment: Compound was tested for effect on body weight after oral administration of 100 mg/kg in male rats. The assay is classed as functional. A digest of the protocol:
as §5

In assay [22] the test system is Rattus norvegicus. As to the kind of experiment: Compound was tested for effect on liver weight after oral administration of 30 mg/kg in male rats. The class given is functional. A digest of the protocol: as §5
Assay [23] relates to Rattus norvegicus. As to the kind of experiment: Compound was tested for effect on serum HDL after oral administration of 100 mg/kg in male rats. The class given is functional. The gist of the method:
as §5

Assay [24] concerns Rattus norvegicus. As to the kind of experiment: Compound was tested for effect on serum VLDL after oral administration of 100 mg/kg in male rats. The class given is functional. A digest of the protocol:
as §5

In assay [25] the test system is Rattus norvegicus. As to the kind of experiment: Compound was tested for effect on serum HDL after oral administration of 30 mg/kg in male rats. The class given is functional. A digest of the protocol: as §5
The test system of assay [26] is Rattus norvegicus. As to the kind of experiment: Compound was tested for effect on liver weight after oral administration of 100 mg/kg in male rats. The class given is functional. The gist of the method:
as §5

The species entered for assay [27] is Rattus norvegicus. As to the kind of experiment: In vitro inhibition of microsomal lipid peroxidation. The assay is classed as functional. The gist of the method:
as §6

Broadly, the IC50 is the midpoint of a concentration-inhibition curve. On to `CC(C)c1cc(-c2ccc(F)cc2)c(OCC(O)C[C@@H](O)CC(=O)[O-])c(C(C)C)c1.[Na+]` (stereo partly specified), for which the values for the IC50 (in [1]; in the assay with Oryctolagus cuniculus [2]; in assay [5]) were 0.03 µM, “Very potent” and 0.0027 µM, respectively. Moreover, the Change with Oryctolagus cuniculus [3] was -37%; in the assay on Oryctolagus cuniculus [4], -32%; with Canis familiaris [7], -21%; in the assay with Canis familiaris [8] it was -10%. For the same compound, the figures for the Relative potency in assay [6] and in assay [9] were 300 and 150, respectively.

Regarding `CC(C)c1cc(-c2ccc(F)cc2)cc(-c2ccc(F)cc2)c1OCC1C[C@@H](O)CC(=O)O1` (stereo partly specified), the Change is on record as -34% in the assay on Oryctolagus cuniculus [3], -28% in the assay with Oryctolagus cuniculus [4] and 3% in the assay on Canis familiaris [12]. In addition, the Relative potency in the assay listed under Rattus norvegicus [10] came to 18. In the assay with Rattus norvegicus [11], this compound had a Cholesterol of 84.5%.

Take `CC[C@H](C)C(=O)O[C@H]1C[C@@H](C)C=C2C=C[C@H](C)[C@H](CC[C@@H]3C[C@@H](O)CC(=O)O3)[C@H]21` [LOVASTATIN]: the values for the Change in the assay with Oryctolagus cuniculus [3], in the assay with Oryctolagus cuniculus [4] and in the assay with Canis familiaris [13] were -27%, -25% and -20%, respectively. Moreover, the Cholesterol in the assay with Rattus norvegicus [11] is 14%.

For `CC(C)c1nc(C(C)(C)C)cc(-c2ccc(F)cc2)c1/C=C/[C@@H](O)C[C@@H](O)CC(=O)[O-].[Na+]`, the results for the IC50 (in assay [14]; with Oryctolagus cuniculus [15]) were 0.001 µM and “More potent than compound 73”, respectively.

In the case of `CC(C)c1cc(SC(C)(C)Sc2cc(-c3ccc(F)cc3)c(OCC(O)C[C@@H](O)CC(=O)[O-])c(C(C)C)c2)cc(-c2ccc(F)cc2)c1[O-].[Na+].[Na+]` (stereo partly specified), the IC50 in [1] is over 1.7 µM; in assay [5], 0.03 µM; in the assay filed under Rattus norvegicus [27], 2.7 µM. The Change in the assay on Rattus norvegicus [16] is recorded as -26%; in the assay on Rattus norvegicus [17], 5%; with Rattus norvegicus [18] it was -16%; in the assay on Rattus norvegicus [20], 12%; with Rattus norvegicus [21] it was 5%; in the assay with Rattus norvegicus [22], 3%. The Change is -3% in the assay on Rattus norvegicus [23], 13% with Rattus norvegicus [24], 13% in the assay on Rattus norvegicus [25] and 1% in the assay on Rattus norvegicus [26]. In addition, the Relative potency in the assay filed under Rattus norvegicus [19] is 4; in assay [6], 15; in [9], under 3.
